Drawing on ChEMBL document CHEMBL1806456, “Chemistry of ecteinascidins. Part 3: preparation of 2'-N-acyl derivatives of ecteinascidin 770 and evaluation of cytotoxicity” (Bioorg Med Chem, 2011), this text covers IC50 for eleven compounds.

As a reminder, the IC50 is the concentration needed to halve the response being measured. Read a high IC50 as weaker potency.

Common to all, as to type: functional, cell-based
One assay deals with HCT-116. The assay is described as follows: Cytotoxicity against human HCT116 cells after 4 days by MTT assay. As to conditions: HCT-116, 96 h. In a few lines:
(§1)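 Cells seeded as single-cell suspension, 2 × 10³ cells/well, onto serially diluted compounds in microplates; cultured 4 d. Viable cells counted with a cell counting kit. IC50 taken as concentration giving 50% growth inhibition relative to untreated control.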
(In general: Tetrazolium assays rely on reduction of a dye to a coloured formazan, in cell work by metabolically active cells.)

A further assay relates to QG-56. The assay is described as follows: Cytotoxicity against human QG56 cells after 4 days by MTT assay. The note with it: QG-56, 96 h. In a few lines:
as §1

Another assay has as its system DU-145. The assay can be described thus: Cytotoxicity against human DU145 cells after 4 days by MTT assay. As to conditions: DU-145, 96 h. An outline of the steps:
as §1

Take `COc1cc2c(cc1O)CCN(C(=O)c1c[nH]c3ccccc13)[C@]21CS[C@@H]2c3c(OC(C)=O)c(C)c4c(c3[C@@H](COC1=O)N1[C@@H]2[C@H]2c3c(cc(C)c(OC)c3O)C[C@@H]([C@@H]1C#N)N2C)OCO4`: the IC50 in the assay on HCT-116 worked out at 0.16 nM; in the assay on QG-56, 0.46 nM; with DU-145, 0.45 nM.

As to `C=CCOc1cc2c(cc1OC)[C@@]1(CS[C@@H]3c4c(OC(C)=O)c(C)c5c(c4[C@@H](COC1=O)N1[C@@H]3[C@H]3c4c(cc(C)c(OC)c4OCC=C)C[C@@H]([C@@H]1C#N)N3C)OCO5)NCC2`, the IC50 in the assay with HCT-116 stood at 54 nM; in the assay with QG-56 it was 160 nM; in the assay with DU-145, 100 nM.

On to `C=CCOc1cc2c(cc1OC)[C@@]1(CS[C@@H]3c4c(OC(C)=O)c(C)c5c(c4[C@@H](COC1=O)N1[C@@H]3[C@H]3c4c(cc(C)c(OC)c4O)C[C@@H]([C@@H]1C#N)N3C)OCO5)NCC2`, for which the IC50 in the assay with HCT-116 came out at 2.4 nM; in the assay with QG-56 it was 12 nM; with DU-145 it was 7.1 nM.

Consider `C=CCOc1cc2c(cc1OC)[C@@]1(CS[C@@H]3c4c(OC(C)=O)c(C)c5c(c4[C@@H](COC1=O)N1[C@@H]3[C@H]3c4c(cc(C)c(OC)c4OCC=C)C[C@@H]([C@@H]1C#N)N3C)OCO5)N(CC=C)CC2`, for which the half-inhibitory concentration (IC50) is 620 nM in the assay with HCT-116, over 1000 nM with QG-56 and over 1000 nM in the assay on DU-145.

For `C=CCN1CCc2cc(O)c(OC)cc2[C@@]12CS[C@@H]1c3c(OC(C)=O)c(C)c4c(c3[C@@H](COC2=O)N2[C@@H]1[C@H]1c3c(cc(C)c(OC)c3O)C[C@@H]([C@@H]2C#N)N1C)OCO4`, the figures for the IC50 with HCT-116, with QG-56 and with DU-145 were 0.5 nM, 1.8 nM and 1.2 nM, respectively.

`C=CCOc1cc2c(cc1OC)[C@@]1(CS[C@@H]3c4c(OC(C)=O)c(C)c5c(c4[C@@H](COC1=O)N1[C@@H]3[C@H]3c4c(cc(C)c(OC)c4OCC=C)C[C@@H]([C@@H]1C#N)N3C)OCO5)N(C(=O)c1c[nH]c3ccccc13)CC2`: the results for the IC50 with HCT-116, in the assay on QG-56 and in the assay with DU-145 were 0.45 nM, over 1000 nM and over 1000 nM, respectively.

As for `C=CCOc1cc2c(cc1OC)[C@@]1(CS[C@@H]3c4c(OC(C)=O)c(C)c5c(c4[C@@H](COC1=O)N1[C@@H]3[C@H]3c4c(cc(C)c(OC)c4OCC=C)C[C@@H]([C@@H]1C#N)N3C)OCO5)N(C(=O)c1ccccc1)CC2`, the figures for the IC50 in the assay on HCT-116, with QG-56 and in the assay with DU-145 were 190 nM, 690 nM and 540 nM, respectively.

On to `C=CCOc1cc2c(cc1OC)[C@@]1(CS[C@@H]3c4c(OC(C)=O)c(C)c5c(c4[C@@H](COC1=O)N1[C@@H]3[C@H]3c4c(cc(C)c(OC)c4OCC=C)C[C@@H]([C@@H]1C#N)N3C)OCO5)N(C(=O)c1ccc([N+](=O)[O-])cc1)CC2`, for which the IC50 in the assay on HCT-116 worked out at 260 nM; with QG-56, 790 nM; in the assay on DU-145, 590 nM.

Take `C=CCOc1cc2c(cc1OC)[C@@]1(CS[C@@H]3c4c(OC(C)=O)c(C)c5c(c4[C@@H](COC1=O)N1[C@@H]3[C@H]3c4c(cc(C)c(OC)c4OCC=C)C[C@@H]([C@@H]1C#N)N3C)OCO5)N(C(=O)c1cccc([N+](=O)[O-])c1)CC2`: the IC50 in the assay with HCT-116 was found to be 180 nM; in the assay on QG-56, 520 nM; in the assay with DU-145, 270 nM.

Consider `C=CCOc1cc2c(cc1OC)[C@@]1(CS[C@@H]3c4c(OC(C)=O)c(C)c5c(c4[C@@H](COC1=O)N1[C@@H]3[C@H]3c4c(cc(C)c(OC)c4OCC=C)C[C@@H]([C@@H]1C#N)N3C)OCO5)N(C(=O)c1ccncc1)CC2`, for which the IC50 was 280 nM in the assay on HCT-116, 790 nM with QG-56 and 590 nM in the assay on DU-145.

For the compound `COc1cc2c(cc1O)CCN[C@]21CS[C@@H]2c3c(OC(C)=O)c(C)c4c(c3[C@H](COC1=O)N1[C@@H]2[C@H]2c3c(cc(C)c(OC)c3O)C[C@@H]([C@@H]1C#N)N2C)OCO4` [ECTEINASCIDIN 770], the IC50 in the assay on HCT-116 amounted to 0.6 nM; in the assay on QG-56, 2.4 nM; in the assay on DU-145, 0.81 nM.
